Test results taken from ChEMBL document CHEMBL5143666, “Insights into the anticancer activity of chiral alkylidene-β-lactams and alkylidene-γ-lactams: Synthesis and biological investigation” (Bioorg Med Chem, 2022).
The source made the active and inactive calls. No cut-off for these calls is given here.

Assays:
HT-1080 = assay: Cytotoxicity against human HT-1080 cells after 48 hrs by MTT assay; type: functional, cell-based; conditions: HT-1080, 48 h
Summary of the method: (§1)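 Cells seeded at 1×10^5 per well, attached overnight, then exposed to serial dilutions from 10 mM DMSO stocks (vehicle control 1% DMSO) for 48 or 72 h; triplicate wells. MTT 0.5 mg/mL, 4 h at 37 °C; formazan dissolved in acid isopropanol, absorbance read. IC50 from sigmoidal variable-slope fit of % metabolic activity vs log concentration; ≥2 independent experiments.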

OE19 [1] = assay: Cytotoxicity against human OE19 cells after 48 hrs by MTT assay; type: functional, cell-based; conditions: OE19, 48 h; summary of the method: as §1
OE19 [2] = assay: Cytotoxicity against human OE19 cells after 72 hrs by MTT assay; type: functional, cell-based; conditions: OE19, 72 h; summary of the method: as §1
A-375 [3] = assay: Cytotoxicity against human A375 cells after 48 hrs by MTT assay; type: functional, cell-based; conditions: A-375, 48 h; summary of the method: as §1
[4] = biological target: Matrix metalloproteinase-9 (Homo sapiens) (UniProt P14780); assay: Inhibition of MMP9 in human HT-1080 cells at 10 uM by gelatin zymography; type: cell-based
NCI-H1299 = assay: Cytotoxicity against human H1299 cells after 48 hrs by MTT assay; type: functional, cell-based; conditions: NCI-H1299, 48 h; summary of the method: as §1
A-375 [5] = assay: Induction of apoptosis in human A375 cells assessed as late apoptotic cells at 10 uM after 48 hrs by annexin-v and PI staining based flow cytometry analysis (reference value: 1.83 +/- 0.41%); type: functional
A-375 [6] = assay: Induction of apoptosis in human A375 cells assessed as viable cells at 10 uM after 48 hrs by annexin-v and PI staining based flow cytometry analysis (reference value: 93.63 +/- 1.37%); type: functional; conditions: read-out: Activity
A-375 [7] = assay: Induction of apoptosis in human A375 cells assessed as necrotic cells at 10 uM after 48 hrs by annexin-v and PI staining based flow cytometry analysis (reference value: 1.17 +/- 0.41%); type: functional
A-375 [8] = assay: Induction of apoptosis in human A375 assessed as loss of cell integrity at 5 to 10 uM after 48 hrs by May-Grunwald- Giemsa staining based optical microscopic analysis; type: functional; conditions: dose 5-10 µM
Summary of the method: (§2)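 A375 cells exposed to 5 or 10 μM for 48 h, stained with May-Grünwald Giemsa and examined by optical microscopy at 50x. Representative images taken at random for each condition.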

A-375 [9] = assay: Induction of cell cycle arrest in human A375 assessed as number of cells at G2/M phase at 5 uM after 48 hrs by flow cytometry (reference value: 5.17 +/- 0.75 %); type: functional
A-375 [10] = assay: Effect on reactive oxygen production in human A375 cells assessed as decrease in peroxide level at 10 uM after 48 hrs by DCFH2-DA staining based spectrophotometry; type: functional, cell-based
Summary of the method: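 A375 cells (5×10^5) attached overnight, exposed at 5 or 10 μM for 8 or 48 h. Intracellular peroxides measured with 5 μM DCFH2-DA, 45 min at 37 °C in the dark; after washing, fluorescence read at ex 485 / em 528 nm. Mean ± SD of two independent experiments in duplicate.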

A-375 [11] = assay: Induction of cell cycle arrest in human A375 assessed as number of cells at S phase at 10 uM after 48 hrs by flow cytometry (reference value: 11.33 +/- 1.86 %)
A-375 [12] = assay: Induction of apoptosis in human A375 assessed as formation of bleb at 5 to 10 uM after 48 hrs by May-Grunwald- Giemsa staining based optical microscopic analysis; type: functional, cell-based; conditions: dose 5-10 µM; summary of the method: as §2
A-375 [13] = assay: Induction of cell cycle arrest in human A375 assessed as number of cells at G1 phase at 10 uM after 48 hrs by flow cytometry (reference value: 83.5 +/- 1.87 %); type: functional
A-375 [14] = assay: Induction of cell cycle arrest in human A375 assessed as number of cells at G1 phase at 5 uM after 48 hrs by flow cytometry (reference value: 83.5 +/- 1.87 %); type: functional
A-375 [15] = assay: Induction of cell cycle arrest in human A375 assessed as number of cells at S phase at 5 uM after 48 hrs by flow cytometry (reference value: 11.33 +/- 1.86 %); type: functional
A-375 [16] = assay: Induction of cell cycle arrest in human A375 assessed as number of cells at G2/M phase at 10 uM after 48 hrs by flow cytometry (reference value: 5.17 +/- 0.75 %); type: functional

Chain of Matrix metalloproteinase-9 (Homo sapiens) (P14780 whole entry): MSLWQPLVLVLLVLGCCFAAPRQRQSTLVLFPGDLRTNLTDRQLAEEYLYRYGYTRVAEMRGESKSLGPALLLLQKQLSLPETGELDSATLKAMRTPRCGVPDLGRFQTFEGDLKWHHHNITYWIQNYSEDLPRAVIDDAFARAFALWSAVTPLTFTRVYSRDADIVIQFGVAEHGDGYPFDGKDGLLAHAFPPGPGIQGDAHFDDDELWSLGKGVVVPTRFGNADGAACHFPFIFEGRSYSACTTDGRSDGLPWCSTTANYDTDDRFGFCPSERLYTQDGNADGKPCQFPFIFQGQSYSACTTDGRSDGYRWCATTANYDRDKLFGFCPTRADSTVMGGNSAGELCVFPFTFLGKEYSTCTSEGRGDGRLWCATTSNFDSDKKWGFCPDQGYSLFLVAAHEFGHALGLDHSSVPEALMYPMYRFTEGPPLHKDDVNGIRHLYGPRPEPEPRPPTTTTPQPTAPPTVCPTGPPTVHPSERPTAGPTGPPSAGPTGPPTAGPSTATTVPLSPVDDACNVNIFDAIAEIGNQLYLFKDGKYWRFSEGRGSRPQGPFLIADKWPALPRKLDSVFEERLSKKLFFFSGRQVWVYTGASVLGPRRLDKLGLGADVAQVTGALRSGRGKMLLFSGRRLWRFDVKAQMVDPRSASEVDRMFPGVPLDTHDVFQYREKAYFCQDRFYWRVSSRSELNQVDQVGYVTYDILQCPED

SMILES	IC50 (HT-1080) [µM]	IC50 (OE19 [1]) [µM]	IC50 (A-375 [3]) [µM]	inhibition [4]	IC50 (NCI-H1299) [µM]	further results
CC1(C)S[C@@H]2/C(=C\C(=O)c3ccccc3)C(=O)N2[C@H]1C(=O)OC(c1ccccc1)c1ccccc1	21.1	12.8	22.8	Active	39	IC50 (OE19 [2]): 8.6 µM
CC1(C)[C@H](C(=O)OC(c2ccccc2)c2ccccc2)N2C(=O)/C(=C/C(=O)c3ccccc3)[C@H]2[S+]1[O-] (some centres undefined)	65.5	23.7	4.5	–	92.4	Activity (A-375 [5]): 4.17%; viability at 10 µM (A-375 [6]): 89.2%; Activity (A-375 [7]): 3%
CC1(C)[C@H](C(=O)OC(c2ccccc2)c2ccccc2)N2C(=O)/C(=C/C(=O)c3ccc([N+](=O)[O-])cc3)[C@H]2S1(=O)=O	–	95.5	76.7	–	–	–
CC1(C)S[C@@H]2/C(=C\C(=O)OCc3ccccc3)C(=O)N2[C@H]1C(=O)OC(c1ccccc1)c1ccccc1	11.7	8.2	7.1	Active	9.4	Activity (A-375 [8]): Active; Activity (A-375 [9]): 8.75%; Activity (A-375 [5]): 13%; Activity (A-375 [10]): Active; Activity (A-375 [11]): 29.67%; Activity (A-375 [12]): Active; IC50 (OE19 [2]): 4.6 µM; Activity (A-375 [13]): 58.33%; Activity (A-375 [14]): 71.25%; Activity (A-375 [15]): 19.5%; viability at 10 µM (A-375 [6]): 56.2%; Activity (A-375 [7]): 24%; Activity (A-375 [16]): 12%
CC1(C)S[C@@H]2/C(=C\C(=O)c3ccc(Br)cc3)C(=O)N2[C@H]1C(=O)OC(c1ccccc1)c1ccccc1	–	13.8	29.7	–	–	–
CC1(C)[C@H](C(=O)OC(c2ccccc2)c2ccccc2)N2C(=O)/C(=C/C(=O)c3ccccc3)[C@H]2S1(=O)=O	19.5	53.1	17.5	–	50.1	–
CC1(C)S[C@@H]2/C(=C\C(=O)c3ccc(C(F)(F)F)cc3)C(=O)N2[C@H]1C(=O)OC(c1ccccc1)c1ccccc1	–	15.6	26.7	–	–	–
CC1(C)S[C@@H]2/C(=C\C(=O)c3ccco3)C(=O)N2[C@H]1C(=O)OC(c1ccccc1)c1ccccc1	45.5	54.3	26	–	61.5	–
CC1(C)S[C@@H]2/C(=C\C(=O)c3ccc([N+](=O)[O-])cc3)C(=O)N2[C@H]1C(=O)OC(c1ccccc1)c1ccccc1	–	44.1	50.3	–	–	–
CC(=O)/C=C1\C[C@H]2SC(C)(C)[C@H](C(=O)OC(c3ccccc3)c3ccccc3)N2C1=O	> 100	> 100	> 100	–	> 100	–
CC1(C)S[C@@H]2/C(=C\C(=O)c3ccc4ccccc4c3)C(=O)N2[C@H]1C(=O)OC(c1ccccc1)c1ccccc1	–	19.5	36.5	–	–	–
CC(=O)/C=C1/C(=O)N2[C@@H]1SC(C)(C)[C@@H]2C(=O)OC(c1ccccc1)c1ccccc1	20.8	51.9	63	–	24.2	–
CC1(C)[C@H](C(=O)OC(c2ccccc2)c2ccccc2)N2C(=O)/C(=C/C(=O)c3ccc([N+](=O)[O-])cc3)[C@H]2[S+]1[O-] (some centres undefined)	–	92.4	48.2	–	–	–
CC1(C)S[C@@H]2/C(=C\C(=O)c3ccc(Cl)cc3)C(=O)N2[C@H]1C(=O)OC(c1ccccc1)c1ccccc1	–	14.6	48.6	–	–	–
CC1(C)S[C@@H]2C/C(=C\C(=O)c3ccccc3)C(=O)N2[C@H]1C(=O)OC(c1ccccc1)c1ccccc1	–	73.3	> 100	61.4%	–	–
CC1(C)S[C@@H]2/C(=C\C(=O)OC(c3ccccc3)c3ccccc3)C(=O)N2[C@H]1C(=O)OC(c1ccccc1)c1ccccc1	15.2	21.6	9.1	Active	22.4	Activity (A-375 [5]): 7.75%; Activity (A-375 [10]): Active; Activity (A-375 [11]): 15.33%; Activity (A-375 [13]): 67.67%; viability at 10 µM (A-375 [6]): 73.5%; Activity (A-375 [7]): 14.75%; Activity (A-375 [16]): 13%
CC1(C)S[C@@H]2/C(=C\C(=O)c3cc(F)cc(F)c3)C(=O)N2[C@H]1C(=O)OC(c1ccccc1)c1ccccc1	–	17.6	19.1	–	–	–
COC(=O)/C=C1\C[C@H]2SC(C)(C)[C@H](C(=O)OC(c3ccccc3)c3ccccc3)N2C1=O	–	99.7	> 100	52.9%	–	–
COC(=O)/C=C1/C(=O)N2[C@@H]1SC(C)(C)[C@@H]2C(=O)OC(c1ccccc1)c1ccccc1	–	20.2	24.6	–	–	–
CC1(C)S[C@@H]2/C(=C\C(=O)c3ccc(F)cc3)C(=O)N2[C@H]1C(=O)OC(c1ccccc1)c1ccccc1	11.2	12.1	17.8	Active	25.2	IC50 (OE19 [2]): 10.7 µM
CC1(C)S[C@@H]2/C(=C\C(=O)c3cc(C(F)(F)F)cc(C(F)(F)F)c3)C(=O)N2[C@H]1C(=O)OC(c1ccccc1)c1ccccc1	–	48.5	39.2	–	–	–
CCOC(=O)/C=C1/C(=O)N2[C@@H]1SC(C)(C)[C@@H]2C(=O)OC(c1ccccc1)c1ccccc1	25.1	11.2	7	Active	15	Activity (A-375 [5]): 11.5%; Activity (A-375 [10]): Active; Activity (A-375 [11]): 25.75%; IC50 (OE19 [2]): 5.3 µM; Activity (A-375 [13]): 61.65%; viability at 10 µM (A-375 [6]): 63%; Activity (A-375 [7]): 20.8%; Activity (A-375 [16]): 12.5%
